Data reported in ChEMBL document CHEMBL1123034 (J Med Chem, 1985).

Columns and labels:
[1] = target: Neuronal acetylcholine receptor; assay type: tissue-based, Brain
[2] = target: T1, Neuronal acetylcholine receptor (Rattus norvegicus) (UniProt P04757+P09483+P12389+P12390+P12392+P43144+Q9JLB5+P12391+P43143+P20420+Q05941)
[3] = target: T1, Neuronal acetylcholine receptor (Rattus norvegicus); test: Compounds was evaluate for their ability to enhance (+/-)-[3H]nicotine binding at a dose range 10 E -10 - 10 E -6 M was reported; assay type: protein-complex assay
Summary of the method: (§1)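 Whole-brain P2 fraction from female Sprague-Dawley rats (200–300 g), prepared at 4 °C, ~2 mg protein per tube. […] Nonspecific binding defined with 10^-2 M (-)-nicotine. Triplicates, usually four homogenates. Enhancement assessed by two-way ANOVA or pooled t-test.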

[4] = target: Neuronal acetylcholine receptor; test: Compounds was evaluated in vitro for ability to enhance and inhibit the binding of (+/-)-[3H]nicotine to the rat brain P2 fraction at binding site 1; 10e-10-10e-3
Summary of the method: as §1

[5] = target: T1, Neuronal acetylcholine receptor (Rattus norvegicus); test: Compounds was evaluate for their ability to enhance (+/-)-[3H]nicotine binding at a dose range 10 E -10 - 10 E -7 M was reported; assay type: protein-complex assay
Summary of the method: (§2)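 Bound ligand collected on poly-L-lysine-soaked glass-fibre filters, washed with cold Hepes and counted by liquid scintillation. Nonspecific binding defined with 10^-2 M (-)-nicotine. Triplicates, usually four homogenates. Enhancement tested by two-way ANOVA with linear/quadratic dose components, or pooled t-test.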

[6] = target: T1, Neuronal acetylcholine receptor (Rattus norvegicus); test: Compounds was evaluate for their ability to enhance (+/-)-[3H]nicotine binding at a dose range 10 E -10 - 10 E -5 M was reported; assay type: protein-complex assay
Summary of the method: as §1

[7] = target: T1, Neuronal acetylcholine receptor (Rattus norvegicus); test: Compounds was evaluate for their ability to enhance (+/-)-[3H]nicotine binding at a dose range 10 E -12- 10 E -5 M was reported; assay type: protein-complex assay
Summary of the method: as §1

[8] = target: Neuronal acetylcholine receptor; test: Compound was evaluated for ability to enhance the binding of (+/-)-[3H]nicotine to the rat brain P2 fraction at binding site 1; assay type: tissue-based
Summary of the method: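 Whole-brain P2 fraction from female Sprague-Dawley rats (200–300 g), prepared at 4 °C, ~2 mg protein per tube. Triplicates, usually four homogenates. Enhancement assessed by two-way ANOVA or pooled t-test.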

[9] = target: Neuronal acetylcholine receptor
[10] = target: T1, Neuronal acetylcholine receptor (Rattus norvegicus); remark: listed apart in the source
[11] = target: T1, Neuronal acetylcholine receptor (Rattus norvegicus); remark: listed apart in the source
[12] = target: T1, Neuronal acetylcholine receptor (Rattus norvegicus); remark: listed apart in the source
[13] = target: T1, Neuronal acetylcholine receptor (Rattus norvegicus); test: Compounds was evaluate for their ability to enhance (+/-)-[3H]nicotine binding at a dose range 2.5*10e-9-2.5*10e-5 M was reported; assay type: protein-complex assay
Summary of the method: as §1

[14] = target: T1, Neuronal acetylcholine receptor (Rattus norvegicus); test: Compounds was evaluate for their ability to enhance (+/-)-[3H]nicotine binding at a dose range 10 E -8 - 10 E -4 M was reported; assay type: protein-complex assay
Summary of the method: as §1

[15] = target: T1, Neuronal acetylcholine receptor (Rattus norvegicus); test: Compounds was evaluated for their ability to enhance (+/-)-[3H]nicotine binding at a dose range 10 E -9 - 10 E -6 M was reported; assay type: protein-complex assay
Summary of the method: as §2

[16] = target: Neuronal acetylcholine receptor; assay type: tissue-based, Brain; remark: listed apart in the source
[17] = target: T1, Neuronal acetylcholine receptor (Rattus norvegicus); remark: listed apart in the source

SMILES: CCc1ccncc1
- Kd [1]: 87 µM

SMILES: Cc1ccncc1
- Kd [1]: 2200 µM
- Mean enhancement of binding [2]: 6.6

SMILES: CCc1ccccn1
- Kd [1]: 100 µM
- Mean enhancement of binding [3]: 10.9

SMILES: CCC1CCCCN1 (stereo not given)
- Kd [1]: 7900 µM

SMILES: CC1CCCCN1 (stereo not given)
- Kd [1]: 3200 µM
- Kd [4]: < 0.0001 µM

SMILES: Nc1ccccn1 [2-AMINOPYRIDINE]
- Kd [1]: 200 µM
- Mean enhancement of binding [5]: 12.4

SMILES: CN1CCCCC1
- Kd [1]: 1200 µM
- Mean enhancement of binding [6]: 10

SMILES: CN1[C@@H]2CC[C@H]1C[C@@H](OC(=O)C(CO)c1ccccc1)C2 (stereo not given in full)
- Mean enhancement of binding [7]: 14.9

SMILES: CN1C(=O)CCC1c1cccnc1 (stereo not given)
- Kd [1]: 4700 µM
- Kd [8]: 0.62 µM

SMILES: CCCC1CCCCN1 (stereo not given)
- Kd [1]: 97 µM

SMILES: Oc1ccccn1
- Kd [1]: 880 µM
- Mean enhancement of binding [2]: 10

SMILES: OC1CCCNC1 (stereo not given)
- Kd [1]: 820 µM
- Mean enhancement of binding [2]: 8.6

SMILES: Cc1ccccn1
- Kd [1]: 0.05 µM
- Kd [9]: 64000 µM
- Mean enhancement of binding [10]: 20.7

SMILES: CCc1cccnc1
- Kd [1]: 9.5 µM
- Mean enhancement of binding [3]: 5.4

SMILES: CC1CCCNC1 (stereo not given)
- Kd [1]: 890 µM
- Mean enhancement of binding [2]: 5.2

SMILES: Cc1cccc(C)n1
- Kd [1]: 10000 µM
- Mean enhancement of binding [2]: 3.1

SMILES: CCN1CCCCC1
- Kd [1]: 3.3 µM
- Mean enhancement of binding [3]: 23

SMILES: CN1CCC(O)CC1
- Kd [1]: 3400 µM
- Mean enhancement of binding [2]: 13

SMILES: OC1CCNCC1
- Kd [1]: 3000 µM
- Mean enhancement of binding [2]: 4

SMILES: CN1[C@@H](CC(=O)c2ccccc2)CCC[C@H]1C[C@H](O)c1ccccc1
- Mean enhancement of binding [11]: 18.2

SMILES: C[N+](C)(C)CCOC(N)=O
- Mean enhancement of binding [12]: 15

SMILES: Cc1cccnc1 [3-METHYLPYRIDINE]
- Kd [8]: 1800 µM

SMILES: CNC1(C)C2CCC(C2)C1(C)C (stereo not given)
- Mean enhancement of binding [13]: 16.4

SMILES: ON1CCCCC1
- Kd [1]: 6000 µM
- Mean enhancement of binding [14]: 8.5

SMILES: Nc1cccnc1
- Kd [1]: 380 µM
- Mean enhancement of binding [3]: 2.4

SMILES: C1CCNC1 [PYRROLIDINE]
- Mean enhancement of binding [3]: 4.5

SMILES: c1ccncc1 [PYRIDINE]
- Kd [1]: 3300 µM

SMILES: CC1CCNCC1
- Kd [1]: 3900 µM
- Mean enhancement of binding [2]: 6.1

SMILES: C1CCNCC1 [PIPERIDINE]
- Kd [1]: 0.12 µM
- Mean enhancement of binding [15]: 10.3
- Kd [16]: 69 µM

SMILES: CN1CCC[C@H]1c1cccnc1
- Mean enhancement of binding [17]: 4.7

SMILES: CCCc1ccccn1
- Kd [1]: 1.7 µM
- Mean enhancement of binding [6]: 15.2

SMILES: CN1CCCC1 [N-METHYL PYRROLIDINE (NMP)]
- Kd [1]: 52 µM
- Mean enhancement of binding [3]: 4.1
